Test results published in ChEMBL document CHEMBL3352043, “Discovery of small-molecule inhibitors selectively targeting the DNA-binding domain of the human androgen receptor” (J Med Chem, 2014).
Calls of active or inactive are those of the source. The rule behind the calls is not given here.

Columns and labels:
Androgen receptor [1] = biological target: T1, Androgen receptor (Homo sapiens, UniProt P10275); assay: Inhibition of androgen receptor in human LNCaP cells assessed as inhibition of prostate-specific antigen secretion into media after 3 days; type: cell-based
T1 sequence (P10275 whole entry): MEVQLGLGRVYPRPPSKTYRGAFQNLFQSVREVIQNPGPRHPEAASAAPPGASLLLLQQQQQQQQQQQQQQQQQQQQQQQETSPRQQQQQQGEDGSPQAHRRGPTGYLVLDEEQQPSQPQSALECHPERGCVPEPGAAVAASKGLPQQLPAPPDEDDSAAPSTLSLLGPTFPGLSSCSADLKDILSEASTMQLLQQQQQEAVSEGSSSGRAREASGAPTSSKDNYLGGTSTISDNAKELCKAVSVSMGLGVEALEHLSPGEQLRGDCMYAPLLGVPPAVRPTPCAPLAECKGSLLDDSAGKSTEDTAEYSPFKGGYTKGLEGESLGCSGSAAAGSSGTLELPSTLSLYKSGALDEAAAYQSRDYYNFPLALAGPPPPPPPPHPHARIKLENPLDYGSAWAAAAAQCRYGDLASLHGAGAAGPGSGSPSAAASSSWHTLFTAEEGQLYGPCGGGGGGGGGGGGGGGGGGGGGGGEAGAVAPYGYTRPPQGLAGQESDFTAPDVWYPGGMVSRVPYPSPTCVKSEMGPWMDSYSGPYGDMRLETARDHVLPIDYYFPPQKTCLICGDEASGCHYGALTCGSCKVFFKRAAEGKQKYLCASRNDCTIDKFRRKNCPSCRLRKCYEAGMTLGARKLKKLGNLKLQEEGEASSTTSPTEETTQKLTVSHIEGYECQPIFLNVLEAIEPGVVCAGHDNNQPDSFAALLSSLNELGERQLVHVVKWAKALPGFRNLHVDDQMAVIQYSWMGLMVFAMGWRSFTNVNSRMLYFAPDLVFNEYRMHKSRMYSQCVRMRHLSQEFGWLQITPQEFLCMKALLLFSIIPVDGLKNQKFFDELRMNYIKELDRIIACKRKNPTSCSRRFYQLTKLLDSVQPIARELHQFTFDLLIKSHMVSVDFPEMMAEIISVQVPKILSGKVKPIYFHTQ

[2] = biological target: T2, Androgen receptor (Homo sapiens) (UniProt P10275); assay: Binding affinity to biotinylated androgen receptor LBD (unknown origin) expressed in Escherichia coli BL21 by biolayer interferometry assay
T2 sequence (whole entry): T1 sequence (P10275 whole entry)

[3] = biological target: T3, Progesterone receptor (Homo sapiens) (UniProt P06401); assay: Inhibition of progesterone receptor (unknown origin) transcriptional activity at […]
T3 sequence (whole entry): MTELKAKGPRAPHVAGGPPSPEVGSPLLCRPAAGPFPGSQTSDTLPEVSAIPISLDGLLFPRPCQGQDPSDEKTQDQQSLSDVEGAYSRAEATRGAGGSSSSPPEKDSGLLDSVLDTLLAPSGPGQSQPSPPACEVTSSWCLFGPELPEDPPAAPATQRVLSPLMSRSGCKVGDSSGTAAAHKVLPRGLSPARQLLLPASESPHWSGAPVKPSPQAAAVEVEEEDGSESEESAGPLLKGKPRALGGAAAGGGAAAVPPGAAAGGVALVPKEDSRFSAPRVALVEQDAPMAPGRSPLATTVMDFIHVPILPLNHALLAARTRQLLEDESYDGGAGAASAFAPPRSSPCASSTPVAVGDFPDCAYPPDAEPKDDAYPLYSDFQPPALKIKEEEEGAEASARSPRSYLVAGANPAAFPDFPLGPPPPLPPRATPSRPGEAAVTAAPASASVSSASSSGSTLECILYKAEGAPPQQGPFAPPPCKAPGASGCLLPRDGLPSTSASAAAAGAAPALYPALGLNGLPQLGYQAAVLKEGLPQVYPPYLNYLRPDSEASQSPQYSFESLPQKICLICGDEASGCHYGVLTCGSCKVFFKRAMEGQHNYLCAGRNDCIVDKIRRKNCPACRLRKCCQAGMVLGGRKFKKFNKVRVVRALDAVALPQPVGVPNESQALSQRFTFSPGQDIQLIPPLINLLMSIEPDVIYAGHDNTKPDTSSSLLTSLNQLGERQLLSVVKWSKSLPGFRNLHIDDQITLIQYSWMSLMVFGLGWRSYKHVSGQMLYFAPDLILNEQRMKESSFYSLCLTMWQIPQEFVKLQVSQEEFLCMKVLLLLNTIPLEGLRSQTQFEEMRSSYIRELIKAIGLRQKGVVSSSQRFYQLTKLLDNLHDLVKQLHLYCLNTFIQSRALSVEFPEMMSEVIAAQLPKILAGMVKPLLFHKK
Summary of the method: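 PC3 cells were starved 5 days in RPMI 1640 with 5% charcoal-stripped serum. They were cotransfected with GR or PR plasmid plus 50 ng ARR3tk-luciferase, and 48 h later treated with compound for 24 h. Stimulation was 1 nM dexamethasone (GR) or progesterone (PR). Luciferase luminescence was read from cell lysates.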

Androgen receptor [4] = biological target: T1, Androgen receptor; assay: Inhibition of androgen receptor transcriptional activity in human LNCaP cells after 3 days by eGFP assay; type: cell-based

| IC50 (Androgen receptor [1]) [nM] | inhibition [2] | inhibition [3] | IC50 (Androgen receptor [4]) [nM] | Activity [2] | SMILES |
| --- | --- | --- | --- | --- | --- |
| 280 | inactive | inactive | 330 | – | c1ccc(-c2csc(N3CCOCC3)n2)cc1 |
| 170 | – | inactive | 120 | inactive | Brc1ncn(-c2csc(N3CCOCC3)n2)c1Br |
